Measurements published in ChEMBL document CHEMBL3286143, “Minimizing the Contribution of Enterohepatic Recirculation to Clearance in Rat for the NCINI Class of Inhibitors of HIV” (ACS Med Chem Lett, 2014).
Values after ≈ are worked out from the molar mass of the structure shown.

Assays:
[1] = system: Human immunodeficiency virus 1; experiment: Antiviral activity against HIV1 NL4.3 harboring integrase N124/T125 mutant; assay type: functional, organism-based; conditions: Human immunodeficiency virus 1, NL4.3
Outline: (§1)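 Cell-based antiviral assay giving EC50 (nM) against wild-type NL4.3 (IN T124/T125) or recombinant NL4.3 engineered to carry the naturally polymorphic integrase residues at positions 124 and 125.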

[2] = molecular target: T1, Human immunodeficiency virus type 1 integrase (Human immunodeficiency virus 1, UniProt Q7ZJM1); experiment: Apparent binding affinity to His-tagged HIV integrase; conditions: read-out: Kd(app)
[3] = system: Human immunodeficiency virus 1; experiment: Antiviral activity against HIV1 NL4.3 harboring integrase T124/T125 mutant; assay type: functional, organism-based; conditions: Human immunodeficiency virus 1, NL4.3; outline: as §1
[4] = system: Human immunodeficiency virus 1; experiment: Antiviral activity against HIV1 NL4.3 harboring integrase T124/A125 mutant; assay type: functional, organism-based; conditions: Human immunodeficiency virus 1, NL4.3; outline: as §1
[5] = Half life in rat liver microsomes; assay type: ADME
[6] = molecular target: T1, Human immunodeficiency virus type 1 integrase; experiment: Apparent binding affinity to Trx-His-tagged HIV integrase; conditions: read-out: Kd(app)
Outline: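 Apparent dissociation constant from the same displacement assay, run instead with a thioredoxin-tagged His6 integrase construct.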

[7] = Half life in human liver microsomes; assay type: ADME
[8] = Half life in rat; assay type: ADME, organism-based; conditions: in vivo
Cytochrome P450 2D6 = Cytochrome P450 2D6 (Homo sapiens, UniProt P10635); experiment: Inhibition of CYP2D6 (unknown origin); assay type: ADME
[9] = Drug excretion in bile duct cannulated rat bile after 3 hrs; assay type: ADME; conditions: read-out: Drug excretion
Outline: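 Rats with cannulated bile ducts were dosed, and the fraction of compound excreted into bile was measured at the 3 h time point.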

[10] = Lipophilicity, log D of the compound at pH 7.4; assay type: physicochemical; conditions: buffer
[11] = system: Human immunodeficiency virus 1; experiment: Antiviral activity against HIV1 NL4.3 harboring integrase N124/A125 mutant relative to control in presence of 50% human serum; assay type: functional
Outline: (§2)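 Serum shift for the same NL4.3 IN-variant viruses, from EC50 values measured with and without 50% human serum.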

[12] = system: Human immunodeficiency virus 1; experiment: Antiviral activity against HIV1 NL4.3 harboring integrase A124/T125 mutant relative to control in presence of 50% human serum; assay type: functional; outline: as §2
Rattus norvegicus = organism: Rattus norvegicus; experiment: Clearance in rat; assay type: ADME, organism-based; conditions: in vivo
[13] = system: Human immunodeficiency virus 1; experiment: Antiviral activity against HIV1 NL4.3 harboring integrase T124/T125 mutant relative to control in presence of 50% human serum; assay type: functional; outline: as §2
[14] = system: Human immunodeficiency virus 1; experiment: Antiviral activity against HIV-1 NL4.3-HxB2 virus harboring integrase T124/T125 mutant; assay type: functional, organism-based; conditions: Human immunodeficiency virus 1, NL4.3-HxB2; pooled result: one value given for 4 cell lines, strains, targets or settings
[15] = Apparent permeability in human Caco2 cells; assay type: ADME, cell-based; conditions: Caco-2
Cytochrome P450 3A4 = Cytochrome P450 3A4 (Homo sapiens, UniProt P08684); experiment: Inhibition of CYP3A4 (unknown origin); assay type: ADME
[16] = system: Human immunodeficiency virus 1; experiment: Antiviral activity against HIV1 NL4.3 harboring integrase N124/T125 mutant relative to control in presence of 50% human serum; assay type: functional; outline: as §2
[17] = system: Human immunodeficiency virus 1; experiment: Antiviral activity against HIV-1 NL4.3-HxB2 virus harboring integrase T124/T125 mutant relative to control in presence of 50% human serum; assay type: functional
[18] = system: Human immunodeficiency virus 1; experiment: Antiviral activity against HIV1 NL4.3 harboring integrase A124/A125 mutant relative to control in presence of 50% human serum; assay type: functional; outline: as §2
[19] = Solubility of the compound at pH 6.8; assay type: physicochemical; conditions: buffer
[20] = Half life in bile duct cannulated rat; assay type: ADME, organism-based; conditions: in vivo
[21] = molecular target: Human immunodeficiency virus type 1 integrase (Human immunodeficiency virus 1) (UniProt Q7ZJM1); experiment: Ratio of app-Kd for Trx-His-tagged HIV integrase to His-tagged HIV integrase
Sequence of Human immunodeficiency virus type 1 integrase (Human immunodeficiency virus 1) (Q7ZJM1 as listed by the source): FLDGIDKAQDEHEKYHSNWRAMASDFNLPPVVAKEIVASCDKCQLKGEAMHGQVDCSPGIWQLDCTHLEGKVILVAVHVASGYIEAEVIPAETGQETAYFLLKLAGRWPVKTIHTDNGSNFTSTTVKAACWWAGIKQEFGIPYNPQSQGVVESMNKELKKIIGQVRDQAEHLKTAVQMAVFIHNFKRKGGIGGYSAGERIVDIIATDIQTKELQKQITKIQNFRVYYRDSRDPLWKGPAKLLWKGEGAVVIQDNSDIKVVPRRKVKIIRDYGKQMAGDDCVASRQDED

T1 sequence (Q7ZJM1 whole entry): as the sequence (Q7ZJM1 as listed by the source) above
Sequence of Cytochrome P450 2D6 (P10635 whole entry): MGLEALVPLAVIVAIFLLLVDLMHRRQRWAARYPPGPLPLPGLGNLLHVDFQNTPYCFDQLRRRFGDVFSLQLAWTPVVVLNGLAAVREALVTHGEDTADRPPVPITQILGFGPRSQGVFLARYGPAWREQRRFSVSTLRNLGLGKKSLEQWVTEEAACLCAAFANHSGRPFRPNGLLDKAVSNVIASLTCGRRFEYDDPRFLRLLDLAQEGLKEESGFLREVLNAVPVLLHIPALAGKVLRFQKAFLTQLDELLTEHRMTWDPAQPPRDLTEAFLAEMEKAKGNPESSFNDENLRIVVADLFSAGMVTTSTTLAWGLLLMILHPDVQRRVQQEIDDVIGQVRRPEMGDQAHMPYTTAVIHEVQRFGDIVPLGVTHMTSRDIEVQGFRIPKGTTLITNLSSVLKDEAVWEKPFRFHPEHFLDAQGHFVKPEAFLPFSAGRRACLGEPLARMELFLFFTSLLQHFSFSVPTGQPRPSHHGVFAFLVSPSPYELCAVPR
Sequence of Cytochrome P450 3A4 (P08684 whole entry): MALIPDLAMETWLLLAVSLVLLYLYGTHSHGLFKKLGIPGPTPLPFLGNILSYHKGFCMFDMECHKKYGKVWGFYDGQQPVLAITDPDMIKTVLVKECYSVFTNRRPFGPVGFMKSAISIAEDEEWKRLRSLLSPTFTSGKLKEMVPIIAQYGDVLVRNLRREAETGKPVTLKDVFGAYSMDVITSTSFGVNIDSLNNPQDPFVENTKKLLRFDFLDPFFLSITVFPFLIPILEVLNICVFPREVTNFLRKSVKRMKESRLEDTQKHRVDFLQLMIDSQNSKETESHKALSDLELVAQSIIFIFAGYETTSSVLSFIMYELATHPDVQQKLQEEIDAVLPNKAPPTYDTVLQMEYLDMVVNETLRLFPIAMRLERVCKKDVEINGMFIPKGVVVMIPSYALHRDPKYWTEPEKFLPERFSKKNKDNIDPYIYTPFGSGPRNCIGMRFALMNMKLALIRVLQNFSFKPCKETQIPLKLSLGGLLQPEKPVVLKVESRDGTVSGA

Compound | EC50 [1] | EC50 [3] | half-life [5] | Kd [6] | half-life [7] | further results
Cc1nc2ccccc2c(-c2ccc3c(c2)CCCO3)c1[C@H](OC(C)(C)C)C(=O)O | 77 nM | 51 nM |  |  |  | Kd [2]: 24 nM; EC50 [4]: 30 nM
Cc1ccc(-c2nc(C)c([C@H](OC(C)(C)C)C(=O)O)c(-c3ccc4c(c3C)CCCO4)c2C)cc1C (single isomer, unassigned; atropisomer) | 620 nM | 2.7 nM | 1.5 h | 26 nM | 1.13 h | 
Cc1nc2c(c(-c3ccc4c(c3)CCCO4)c1[C@H](OC(C)(C)C)C(=O)O)Cc1ccccc1-2 | 34 nM | 72 nM |  |  |  | Kd [2]: 160 nM; EC50 [4]: 110 nM
Cc1nc(-c2cccc(-c3cnn(C)c3)c2)c(C)c(-c2ccc3c(c2)CCCO3)c1[C@H](OC(C)(C)C)C(=O)O | 920 nM | 24 nM |  | 59 nM |  | 
Cc1cc(-c2nc(C)c([C@H](OC(C)(C)C)C(=O)O)c(-c3ccc4c(c3)CCCO4)c2C)ccc1Cl | 960 nM | 5.8 nM |  | 17 nM | 0.717 h | 
Cc1cccc(-c2nc(C)c([C@H](OC(C)(C)C)C(=O)O)c(-c3ccc4c(c3)CCCO4)c2C)c1 | 1100 nM | 23 nM |  |  |  | 
Cc1noc(C)c1-c1ccc(-c2nc(C)c([C@H](OC(C)(C)C)C(=O)O)c(-c3ccc4c(c3)CCCO4)c2C)cc1 | 390 nM | 5.5 nM |  |  |  | 
Cc1noc(C)c1-c1ccc(-c2nc(C)c([C@H](OC(C)(C)C)C(=O)O)c(-c3ccc(Cl)cc3)c2C)cc1 | 810 nM | 7.7 nM | 2.67 h | 50 nM | 3.83 h | half-life [8]: 8.9 h; IC50 (Cytochrome P450 2D6): > 30000 nM; dose excreted at 3 h [9]: 22%; logD [10]: 3.1; fold change (FC) [11]: 9.9; fold change (FC) [12]: 9.9; CL (Rattus norvegicus): 0.6%; fold change (FC) [13]: 9.9; EC50 [14]: 6.5 nM; Papp [15]: 17 ×10⁻⁶ cm/s; IC50 (Cytochrome P450 3A4): 17000 nM; fold change (FC) [16]: 9.9; fold change (FC) [17]: 9.9; fold change (FC) [18]: 9.9; solubility [19]: 250 µg/mL (≈ 482 µM); half-life [20]: 5.4 h
Cc1nc(-c2cccc(-c3ccnn3C)c2)c(C)c(-c2ccc3c(c2)CCCO3)c1[C@H](OC(C)(C)C)C(=O)O | 1000 nM | 10 nM |  | 52 nM |  | 
Cc1nc2ccccc2c(-c2ccc3c4c(ccnc24)CCO3)c1[C@H](OC(C)(C)C)C(=O)O [BI-224436] |  |  | > 5 h |  |  | IC50 (Cytochrome P450 2D6): > 30000 nM; dose excreted at 3 h [9]: 60%; fold change (FC) [11]: 2.1; fold change (FC) [12]: 2.1; CL (Rattus norvegicus): 0.7%; fold change (FC) [13]: 2.1; EC50 [14]: 11 nM; fold change (FC) [16]: 2.1; fold change (FC) [17]: 2.1; fold change (FC) [18]: 2.1; solubility [19]: > 850 µg/mL; half-life [20]: 1.6 h
Cc1noc(C)c1-c1ccc(-c2nc(C)c([C@H](OC(C)(C)C)C(=O)O)c(-c3ccc4c(c3)CCCO4)c2C)c(F)c1 | 830 nM | 7.3 nM |  | 35 nM | 1 h | 
Cc1ccc(-c2nc(C)c([C@H](OC(C)(C)C)C(=O)O)c(-c3ccc(Cl)cc3)c2C)cc1C | 2700 nM | 14 nM | 0.85 h | 40 nM | 1.28 h | 
Cc1ccc(-c2nc(C)c([C@H](OC(C)(C)C)C(=O)O)c(-c3ccc4c(c3Cl)NCCO4)c2C)cc1C (single isomer, unassigned; atropisomer) | 830 nM | 3.3 nM | 0.933 h | 28 nM | 1.7 h | 
Cc1nc2c(c(-c3ccc4c(c3)CCCO4)c1[C@H](OC(C)(C)C)C(=O)O)CCCc1ccccc1-2 |  | 560 nM |  |  |  | Kd [2]: 1100 nM
Cc1nc(-c2ccc(-c3ccncc3)cc2)c(C)c(-c2ccc3c(c2)CCCO3)c1[C@H](OC(C)(C)C)C(=O)O | 150 nM | 23 nM |  | 24 nM |  | 
Cc1ccc(-c2nc(C)c([C@H](OC(C)(C)C)C(=O)O)c(-c3ccc4c(c3)CCCO4)c2C)cc1 | 1400 nM | 18 nM |  | 31 nM | 0.717 h | 
Cc1nc2c(ccc3ccccc32)c(-c2ccc3c(c2)CCCO3)c1[C@H](OC(C)(C)C)C(=O)O |  | 62 nM |  |  |  | Kd [2]: 180 nM; EC50 [4]: 63 nM
Cc1ccc(-c2nc(C)c([C@H](OC(C)(C)C)C(=O)O)c(-c3ccc4c(c3)CCCO4)c2C)cc1C | 1400 nM | 11 nM | 1.83 h | 27 nM | 0.567 h | 
Cc1nc(-c2ccccc2)c(C)c(-c2ccc3c(c2)CCCO3)c1[C@H](OC(C)(C)C)C(=O)O | 800 nM | 68 nM |  | 40 nM | 0.533 h | Kd [2]: 1000 nM; EC50 [4]: 78 nM; Ratio [21]: 25
